An excerpt weighted towards active compounds, which were near 3.3% of everything screened.
rCAG RNA binder: molecules binding r(CAG) RNA repeats. r(CAG) RNA repeat, TO-PRO-1 dye displacement fluorescence. inhibition, % at 3 µM. hit rate 1.3% among 370,000;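 active means inhibition above the plate cutoff, the mean of all test compounds on that plate plus 3 SD, cut at about 35% in these data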;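 further: higher means more dye released from RNA so lower well fluorescence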
mABHD4 FP: inhibitors of mouse ABHD4 | AID 720543 | purified mABHD4, FP-Rh probe fluorescence polarization | inhibition, % at 8.92 µM | hit rate 0.54% among 370,000;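 active means inhibition exceeding the mean over every tested compound plus 3 SD, cut at about 30% in these data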
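Assay system: mABHD4 protein; medium: HEPES pH 7.0, NaCl, Pluronic buffer; dosing: 8.92 µM, single dose; schedule: 45 min + 60 min at 25 °C; signal: FP readout, ex 525 nm / em 598 nm; read-out: normalized percent inhibition of probe labeling; repeats: single replicate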
PRMT1 FP inh: PRMT1 (human) inhibition, primary screen | recombinant PRMT1, activity-based probe fluorescence polarization | inhibition, % at 2.79 µM | hit rate 1.3% among 370,000 | AID 652257;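 active means inhibition above about 21% made by adding two undisclosed values, limit read from the data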
SIAE inh: blocks human sialic acid acetylesterase; SIAE FP-Rh probe binding, fluorescence polarization; AID 1053197; hit rate 0.69% among 370,000; inhibition, % at 9.66 µM; Q9HAT2;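 active means inhibition above a cutoff: mean of compounds within the control limits plus 3 SD of those, cut at about 17% in these data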
HTRA1 inhibitor: HTRA1 (human) protease inhibition. Q92743. AID 504803. inhibition, % at 5.96 µM. hit rate 0.5% among 340,000. recombinant HTRA1, FP-rhodamine activity-based probe, fluorescence polarization; in the data active means inhibition above about 36%
Target sequence (Q92743 whole entry, looked up): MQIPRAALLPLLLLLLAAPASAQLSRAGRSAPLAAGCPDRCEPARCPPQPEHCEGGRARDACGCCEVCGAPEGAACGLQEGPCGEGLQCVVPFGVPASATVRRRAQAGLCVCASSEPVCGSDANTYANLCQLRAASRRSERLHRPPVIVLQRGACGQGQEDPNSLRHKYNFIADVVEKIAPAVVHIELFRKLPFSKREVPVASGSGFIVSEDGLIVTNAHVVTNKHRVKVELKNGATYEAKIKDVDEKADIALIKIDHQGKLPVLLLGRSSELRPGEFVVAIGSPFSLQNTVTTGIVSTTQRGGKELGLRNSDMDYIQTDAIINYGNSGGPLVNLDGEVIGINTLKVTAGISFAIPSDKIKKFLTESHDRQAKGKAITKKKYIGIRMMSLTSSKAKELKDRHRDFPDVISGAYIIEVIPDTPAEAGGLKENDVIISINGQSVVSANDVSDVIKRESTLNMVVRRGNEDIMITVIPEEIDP
Hits are given with their value; i = inactive; nt = not tested or not shown.

SMILES	rCAG RNA binder	mABHD4 FP	PRMT1 FP inh	SIAE inh	HTRA1 inhibitor
COc1cccc(CNC(=O)c2ccccc2N)c1	i	i	i	i	i
CC(=O)N1C(=O)C2(NCC(C)N2)c2ccccc21 (stereo unspecified)	i	i	i	i	nt
Cn1nnnc1SCC1=C(C(=O)O)N2C(=O)[C@@H](NC(=O)[C@H](O)c3ccccc3)[C@H]2SC1	nt	nt	nt	nt	i
CN(C)S(=O)(=O)c1ccc(C(=O)NC(=O)CSc2ccccc2)cc1	i	i	i	i	i
C/C(=C(/CCO)SSCC1CCCO1)N(C=O)Cc1cnc(C)nc1N (stereo unspecified)	i	i	23.6	i	i
CCC[C@H]1[C@@H](OC(=O)NCc2ccc(OC)c(OC)c2)CC[C@@]23CCCN2C(=O)CCC[C@@H]13	nt	i	i	i	nt
O=C(NCCc1cccc(F)c1)c1cc2ccccn2n1	i	i	i	i	nt
CCOC(=O)C1Nc2ccc(C)cc2C2C=CCC12 (stereo unspecified)	i	i	23	i	i
CC(=O)c1cccc(NC(=O)CSC(=O)c2ccccc2)c1	i	i	48.7	i	i
O=C(O)c1cc(S(=O)(=O)N2CCCCCC2)ccc1Cl	i	i	i	i	i
CC(=O)CC[C@H]1CC[C@]2(CCCN(C(=O)c3ccno3)C2)O1	i	i	i	i	nt
CCOc1ccc(C(=O)N/N=C/c2ccc(-c3ccc(S(=O)(=O)Nc4ncccn4)cc3)o2)cc1	56.8	i	i	i	i
CCC(C)(C)C(=O)Nc1cccc(Cl)c1C	i	i	i	i	i
Cc1ccnc(NC(=S)NC(=O)/C=C/c2ccco2)c1	i	i	23	i	i
Cc1cc(NC(=O)Nc2cccc(Cl)c2)n(-c2ccccc2)n1	i	i	i	i	i
CCCCNS(=O)(=O)c1ccc2nc(SCC(=O)Nc3sccc3C#N)[nH]c2c1	37.6	i	i	i	i
Cc1nc(NCCc2ccc(S(N)(=O)=O)cc2)c2c3c(sc2n1)CCC3	i	i	i	i	i
Cc1cc(C(F)F)nn1CC(=O)NC1C(=O)N2C(C(=O)O)=C(CSc3nnnn3C)CSC12 (stereo unspecified)	i	i	23.8	i	i
COc1ccc(NCc2nnc(SCC(=O)Nc3cc(C)cc(C)c3)o2)cc1	i	i	24	i	i
COc1cc(/C=C(\C#N)c2nc3ccc(C)cc3[nH]2)cc([N+](=O)[O-])c1O	62.6	i	i	i	i
COc1ccc(NC(=O)CN2CCN(C(=O)N3CCOCC3)CC2)cc1	i	i	i	i	i
CC(C)c1nnc(NC(=O)c2cccs2)s1	i	i	25	i	i
Cc1ccc(S(=O)(=O)c2nc(-c3ccco3)oc2SCC(N)=O)cc1	i	i	21	i	i
CC1=Nc2ccccc2/C1=C\c1sc(Nc2ccc(C)cc2)nc1O	i	i	i	i	i
CCOc1ccc(/C=C(/NC(=O)c2ccc(Cl)cc2)C(=O)O)cc1OCC	i	i	i	i	i
SMILES	rCAG RNA binder	mABHD4 FP	PRMT1 FP inh	SIAE inh	HTRA1 inhibitor
COc1ccccc1CN1C(=O)CN(C2CCCCCC2)C(=O)C1c1ccc(F)cc1 (stereo unspecified)	i	i	i	i	i
CCC(c1nnnn1-c1ccc2c(c1)OCCO2)N1CCN(c2cc(C)ccc2C)CC1 (stereo unspecified)	i	i	i	i	nt
Cc1cc(NC(=O)Nc2cccc(C(F)(F)F)c2)no1	i	i	i	i	i
C=CCNC(=O)C1CC(=O)N(c2ccc(OCC(=O)Nc3ccccc3)cc2)C1 (stereo unspecified)	i	i	i	18	i
CCC(C)N(C(=O)c1ccc(CNC(=O)c2cccc(Br)c2)cc1)C(C)CC (stereo unspecified)	i	i	i	i	nt
COc1ccc(C(=O)N2CCN(c3cccc(Cl)c3)CC2)cc1S(=O)(=O)NC1CC1	i	i	23.8	i	i
Cc1cccc(N=C2NC(=O)S/C2=C\c2ccco2)c1	i	i	21.5	i	i
CCC(Sc1nc(C)cc(=O)[nH]1)C(=O)Nc1sc2c(c1C#N)CCCC2 (stereo unspecified)	54.9	i	i	i	i
O=C(Nc1ccc2nc(-c3ccco3)c(-c3ccco3)nc2c1)NC1CC1	nt	nt	nt	nt	50.8
CC(C)n1cnc2cc(NCc3ccccc3O)ccc21	i	i	i	i	i
Cc1ccc(S(=O)(=O)N2[C@@H](c3ccccc3F)C(C(=O)O)=CC[C@H]2c2ccc(Cl)c(Cl)c2)cc1	74	i	i	i	i
O=C(OCc1cn([C@H]2C[C@H](c3ccc(Cl)cc3)N(C(=O)c3cccs3)C[C@@H]2O)nn1)c1ccccc1	i	i	i	i	i
COc1ccccc1CNC(=O)C1CCC(CNS(=O)(=O)c2ccccc2)CC1 (stereo unspecified)	i	i	i	i	i
COc1ccc(CC(=O)NCCCCc2ccccc2)cc1OC	i	i	i	i	i
O=C(CC(Nc1ccccc1Cl)C(=O)OCC(=O)c1cccs1)c1ccccc1 (stereo unspecified)	i	i	21	i	i
Oc1cccc(Nc2nc(O)c(/C=C3\C=Nc4ccccc43)s2)c1	47.9	i	i	i	i
CCN(C(=O)c1cccc(S(=O)(=O)N(C)C)c1)C12CC3CC(CC(C3)C1)C2	i	i	i	i	i
CCCCC(=O)NC(c1ccc(OC)cc1)c1ccc2cccnc2c1O (stereo unspecified)	i	i	i	i	i
O=C1Nc2ccccc2C1=Nc1ccc(S(=O)(=O)Nc2nccs2)cc1	48.2	41.8	i	i	i
CCOc1ccc(N)cc1OC	i	i	i	24.0	i
CN(C)c1ccc(N=Cc2ccco2)cc1	nt	nt	nt	nt	54.6
CSc1cc(-c2ccco2)oc1C(=O)c1ccco1	i	i	25	i	i
O=C(OCC(=O)N1N=C(c2ccc(Cl)cc2)CC1c1ccco1)c1ccccc1O (stereo unspecified)	i	i	i	i	i
COC(=O)CNC(=O)C1Nc2ccccc2C2C=CCC12 (stereo unspecified)	i	i	37	i	i
Cc1nn(C(C)C(=O)NC2C(=O)N3C(C(=O)O)=C(CSc4nnnn4C)CSC23)cc1Cl (stereo unspecified)	i	i	24.0	i	i
COc1ccc(S(=O)(=O)Nc2ccccc2C(=O)NCc2ccco2)cc1Br	43	i	i	i	i
Cc1cccc(-n2nc3c(c2NC(=O)c2ccco2)CSC3)c1C	i	i	30.3	i	i
Cc1cc(-c2n[nH]c(=S)n2/N=C/c2cccs2)n[nH]1	i	i	i	i	i
